IMP-1 inh: blocks Pseudomonas aeruginosa IMP-1 metallo-beta-lactamase. purified IMP-1, nitrocefin hydrolysis, epi-absorbance fluorescence. inhibition, % at 5.6 µM. 290,000 compounds, 0.45% hits. AID 1556;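 active means inhibition above the mean plus 3 SD of all compounds in the same screening run, cut at about 4.5% in these data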;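 further: 0% = IMP-1 with DMSO and 100% = DMSO wells lacking enzyme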
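System – purified recombinant IMP-1 beta-lactamase · Input – IMP-1 dispensed at 0.2 nM · Timing – 15 min preincubation plus 25 min reaction at 25 °C · Signal – Epi-absorbance fluorescence, 480 nm excitation, 530 nm emission · Measure – percent IMP-1 inhibition derived from blank-referenced optical density · Controls – Enzyme-plus-DMSO low control, enzyme-free DMSO high control · Replication – singlicate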
VIM-2 inh: blocks Pseudomonas aeruginosa VIM-2 metallo-beta-lactamase | purified VIM-2, nitrocefin hydrolysis, epi-absorbance fluorescence | inhibition, % at 5.6 µM | 290,000 compounds, 0.89% hits | AID 1527;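 active means inhibition above the mean of all tested compounds plus 3 SD, cutoff set per screening run, cut at about 7.5% in these data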;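 further: red hydrolysis product quenches plate fluorescence so inhibitors raise well fluorescence; 0% = enzyme with DMSO and 100% = DMSO without enzyme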
CHT block: inhibits the human high affinity choline transporter; CHT-expressing cells, membrane potential dye, choline response; active compounds read low; Q9GZV3; B-score at 10 µM; 310,000 compounds, 0.86% hits;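 active means B-score over 3 SD under the library average, and starting fluorescence ratio not unusually high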;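 further: choline stimulus applied at its EC90 after an EC20 pre-addition; B-score computed on integrated fluorescence ratio after choline addition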
Target sequence (Q9GZV3 whole entry, looked up): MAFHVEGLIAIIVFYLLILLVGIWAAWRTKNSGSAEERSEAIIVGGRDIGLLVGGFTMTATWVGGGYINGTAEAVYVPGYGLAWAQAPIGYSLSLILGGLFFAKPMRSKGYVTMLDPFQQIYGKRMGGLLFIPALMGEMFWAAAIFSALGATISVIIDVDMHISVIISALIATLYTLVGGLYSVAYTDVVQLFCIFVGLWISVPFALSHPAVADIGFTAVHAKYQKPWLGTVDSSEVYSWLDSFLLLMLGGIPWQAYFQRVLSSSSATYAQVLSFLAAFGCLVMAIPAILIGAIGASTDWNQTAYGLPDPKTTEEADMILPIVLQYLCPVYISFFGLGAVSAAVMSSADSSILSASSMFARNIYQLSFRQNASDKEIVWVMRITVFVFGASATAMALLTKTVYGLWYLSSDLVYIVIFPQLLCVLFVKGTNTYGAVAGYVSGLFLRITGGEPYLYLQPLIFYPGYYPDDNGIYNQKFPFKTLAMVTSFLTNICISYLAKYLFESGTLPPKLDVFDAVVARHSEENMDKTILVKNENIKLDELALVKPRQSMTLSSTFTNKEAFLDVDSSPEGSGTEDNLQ
CHT allo act: allosterically activates the human high affinity choline transporter | Q9GZV3 | CHT-expressing cells, membrane potential dye, choline EC20; active compounds read high; LV-AA mutant CHT in HEK293 cells | B-score at 10 µM | 310,000 compounds, 0.49% hits | AID 488977;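 active means initial fluorescence not abnormally high and integrated response B-score, plate-corrected, over 3 SD above library mean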
ANO1 block: inhibitors of mouse TMEM16A calcium-activated chloride channel; Q8BHY3; HEK293 TMEM16A/YFP iodide influx fluorescence, ionomycin; normalized B-score (activity score, 25-100; higher = stronger inhibition) at 10 µM; 310,000 compounds, 1.2% hits;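 active means ratio plate-corrected score three or more library SD toward inhibition, starting fluorescence score within five deviations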;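 further: score derived from kinetic fluorescence span divided by baseline fluorescence per well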
ANO1 activ: activates or potentiates the mouse TMEM16A chloride channel | Q8BHY3 | HEK293 TMEM16A/YFP-H148Q/I152L, iodide quench fluorescence; active compounds read low | B-score at 10 µM | 340,000 compounds, 0.3% hits;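 active means fluorescence-ratio B-score plate-corrected deviation score at least 3 library SD below zero, with starting fluorescence score within 5 deviations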;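 further: channel opened by trigger with iodide after compound preincubation; score built on the fluorescence ratio of max minus min over baseline; more negative score means more quench and so TMEM16A activation or potentiation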
Numbers without * were called inactive. Rows were chosen to be rich in hits. Some 3.4% of all compounds tested hit in one or more screens of this group.

For O=C1[C@@H]2Cc3c([nH]c4ccccc34)C(c3cccc([N+](=O)[O-])c3)N2C(=O)CN1CCCO (stereo partly specified) the results were IMP-1 inh -1, VIM-2 inh 0, CHT block inactive, CHT allo act inactive, ANO1 block inactive and ANO1 activ inactive.
Screening CC(=O)N(C)c1ccc(NC(=O)N2CCOCC2)cc1 returned IMP-1 inh -1, VIM-2 inh 0, CHT block inactive, CHT allo act inactive, ANO1 block inactive and ANO1 activ inactive.
For COC(=O)c1ccc(CN2CCc3ccc(NC(=O)c4ccncc4)cc3C2)cc1 the results were IMP-1 inh -4, VIM-2 inh -3, CHT block inactive, CHT allo act inactive, ANO1 block 100* and ANO1 activ inactive.
For Cc1sc(N(C(=O)CCc2ccccc2)c2ccc(C(=O)O)cc2)nc1-c1ccccc1 the results were IMP-1 inh -2, VIM-2 inh 0, CHT block inactive, CHT allo act inactive, ANO1 block 25* and ANO1 activ inactive.
`COc1cc2c(C(=O)NCCCN3CC(C)CC(C)C3)cn(CC(C)C)c(=O)c2cc1OC` (stereo unspecified) gave IMP-1 inh -3, VIM-2 inh -1, CHT block -5.8*, CHT allo act inactive, ANO1 block inactive and ANO1 activ inactive.
For O=C(CSc1nnnn1-c1ccc(F)cc1)Nc1nc2ccccc2s1 the results were IMP-1 inh 4.7*, VIM-2 inh -2, CHT block inactive, CHT allo act inactive, ANO1 block inactive and ANO1 activ inactive.
Screening COc1ccccc1C1C(C(N)=O)=C(C)Nc2ncnn21 (stereo unspecified) returned IMP-1 inh 6.8*, VIM-2 inh 1, CHT block inactive, CHT allo act inactive, ANO1 block inactive and ANO1 activ inactive.
`O=C(CSc1nnc(-c2ccccc2)n1C1CCCCC1)Nc1ccc(S(=O)(=O)Nc2ccccn2)cc1` gave IMP-1 inh -2, VIM-2 inh -3, CHT block inactive, CHT allo act inactive, ANO1 block inactive and ANO1 activ -12*.
Screening NC(=O)[C@@H]1CCCN1Cc1c(C(=O)N2CCc3ccccc3C2)nc2ccc(Cl)cn12 returned IMP-1 inh -3, VIM-2 inh -1, CHT block inactive, CHT allo act inactive, ANO1 block inactive and ANO1 activ inactive.
Screening Clc1ccccc1-c1nnc2sc(-c3ccncc3)nn12 returned IMP-1 inh -3, VIM-2 inh -4, CHT block inactive, CHT allo act inactive, ANO1 block inactive and ANO1 activ inactive.
CCOc1ccc(/C(O)=C2/C(=O)C(=O)N(c3nc(C)c(C)s3)C2c2ccco2)cc1 (stereo unspecified) was read as IMP-1 inh 5.5*, VIM-2 inh 2, CHT block inactive, CHT allo act inactive, ANO1 block inactive and ANO1 activ inactive.
`CC(C)CNC(=O)COC(=O)c1c2c(nc3ccccc13)/C(=C/c1cccs1)CC2` gave IMP-1 inh 6.7*, VIM-2 inh 4, CHT block inactive, CHT allo act inactive, ANO1 block inactive and ANO1 activ inactive.
`CN(CC(=O)NCCc1ccccc1)S(=O)(=O)c1cccs1` gave IMP-1 inh -4, VIM-2 inh -3, CHT block inactive, CHT allo act inactive, ANO1 block inactive and ANO1 activ -5.4*.
Screening Cc1nc2ccccc2c2oc(C(=O)NCCCN3CCCC3=O)cc12 returned IMP-1 inh -1, VIM-2 inh 2, CHT block inactive, CHT allo act inactive, ANO1 block inactive and ANO1 activ inactive.
For CCOC(=O)/C(=C/C=C1\Sc2cc(C)c(C)cc2N1CC)C(C)=O the results were IMP-1 inh 4.8*, VIM-2 inh 3 and ANO1 activ inactive.
For Cc1ccc(S(=O)(=O)N2[C@@H](c3ccccc3)C(C(=O)O)=CC[C@H]2c2ccc(C(C)C)cc2)cc1 the results were CHT block inactive, CHT allo act inactive, ANO1 block 100* and ANO1 activ inactive.
Screening O=c1cc(-c2ccccc2)[nH]n1-c1ccc([N+](=O)[O-])cc1 returned IMP-1 inh -1, VIM-2 inh -2, CHT block inactive, CHT allo act inactive, ANO1 block 100* and ANO1 activ inactive.
Cc1ccccc1-n1c(-c2ccncc2)n[nH]c1=S was read as CHT block inactive, CHT allo act inactive, ANO1 block inactive and ANO1 activ inactive.
`COc1cccc(/C=C2\Oc3cc(OCC(=O)N4Cc5ccccc5C[C@H]4C(=O)O)ccc3C2=O)c1` gave IMP-1 inh -1, VIM-2 inh 9.8*, CHT block inactive, CHT allo act inactive, ANO1 block inactive and ANO1 activ inactive.
For S=c1nc(C2CC2)n(-c2ccccc2)[nH]1 the results were IMP-1 inh -3, VIM-2 inh -3, CHT block inactive, CHT allo act inactive, ANO1 block inactive and ANO1 activ inactive.
For O=C(NCC1CCCO1)c1cn(Cc2ccccc2Cl)nc1-c1ccccc1 (stereo unspecified) the results were ANO1 activ inactive.
For CSCCC(NC(=O)C1CC1)c1nc2ccccc2[nH]1 (stereo unspecified) the results were IMP-1 inh 4.8*, VIM-2 inh 0, CHT block inactive, CHT allo act inactive, ANO1 block inactive and ANO1 activ inactive.
Screening CN(CC(=O)NCc1ccc(F)cc1)CC(=O)Nc1ccc(Cl)c(C(F)(F)F)c1 returned IMP-1 inh 0, VIM-2 inh 3, CHT block inactive, CHT allo act inactive, ANO1 block 100* and ANO1 activ inactive.
Screening CC1=C(C)CC2C(C1)C(=O)c1ccc(Br)cc1S2(=O)=O (stereo unspecified) returned ANO1 activ inactive.
For O=C1NC(=S)/C(=C\c2ccc(-c3ccccc3Cl)o2)S1 the results were IMP-1 inh 1, VIM-2 inh 4, CHT block inactive, CHT allo act inactive, ANO1 block inactive and ANO1 activ -5.8*.
O=C(NC1CC2CCCC(C1)N2C(=O)Nc1ccc(Cl)c(C(F)(F)F)c1)C1CC1 (stereo unspecified) was read as IMP-1 inh -2, VIM-2 inh -2, CHT block inactive, CHT allo act inactive, ANO1 block inactive and ANO1 activ inactive.
`CCOc1ccc(NC(=O)NCCCn2c(C)nc3cc(C)c(C)cc32)cc1` gave IMP-1 inh -5, VIM-2 inh -5, CHT block inactive, CHT allo act inactive, ANO1 block inactive and ANO1 activ inactive.
Screening O=Cc1coc2ccc3ccccc3c2c1=O returned IMP-1 inh 36*, VIM-2 inh 3, CHT block inactive, CHT allo act inactive, ANO1 block inactive and ANO1 activ inactive.
`CC(=O)NC12CC3CC(C1)CC(C(=O)N1CCN(c4ncccn4)CC1)(C3)C2` gave IMP-1 inh -1, VIM-2 inh -2, CHT block inactive, CHT allo act inactive, ANO1 block inactive and ANO1 activ inactive.
Screening COC1=C/C(=C/c2c(N)n3nc(CC(=O)N4CCCC4)sc3nc2=O)C=CC1=O returned IMP-1 inh -5, VIM-2 inh -2, CHT block inactive, CHT allo act inactive, ANO1 block inactive and ANO1 activ -5.7*.

Compound activity as filed in PubChem.
